UPR XBP1 act – adaptive UPR (XBP1) activation; CHO-XBP1 luciferase reporter, IRE1-XBP1 UPR activation, luminescence; percent of tunicamycin response, DMSO as zero; activation, % at 20 µM; 0.33% of 330,000 active;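 active = versus positive control, 20 µM dose yields 30% or more activation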
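assay system = CHO-XBP1 luciferase reporter cells | amount = 1000 cells/well | buffer or medium = F12 plus 10% FBS | compound dosing = single point, 20 µM final compound, 1% DMSO | incubation = 16-18 h cell attachment at 37 °C, then 6 h compound exposure | detection = Steady-Glo luminescence read | controls = tunicamycin 10 µg/mL and vehicle-only wells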
CHOP inhibitor – CHOP inhibition in unfolded protein response. 3.8% of 220,000 active. CHO-K1 CHOP-promoter luciferase, tunicamycin-induced, 15-18 h. inhibition, % at 10 µM;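 active = compounds that reduced the stress-induced luciferase reporter signal by more than about 70% of percent inhibition, limit read from the data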
CHOP UPR activ – activators of apoptotic arm of unfolded protein response (CHOP); CHO-CHOP luciferase reporter, UPR activation, luminescence; percent of tunicamycin response over DMSO baseline; activation, % at 10 µM; 0.34% of 330,000 active;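 active = at 10 µM dose, activation of 40% or more, normalized to positive control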
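System: CHO-CHOP luciferase reporter cell line; amount: 500 cells/well; buffer or medium: F12 medium containing 10% fetal bovine serum; incubation: 6 h compound exposure at 37 °C after overnight seeding; measured by: luciferase luminescence after 10 min with Steady-Glo reagent; evaluation: % reporter activation, DMSO baseline versus tunicamycin full activation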
Bfl-1 A1 inh – inhibitors of the anti-apoptotic protein A1, read as caspase activation; AID 2462; MEF A1-2A-BIM cells, Caspase-Glo 3/7 luminescence, 3 h; percent of clofoctol response, vehicle zero; 0.066% of 330,000 active; caspase activation, % (test concentration not listed);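 active = over half of replicate activation scores above 10%, or exactly half above 10 with the replicate mean above 10; inconclusive = replicate mean below 10 yet half the replicates above 10; inactive = over half of replicates below 10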
UPR XBP1 confirm – confirmation of adaptive unfolded protein response (XBP1) activators | activation, % at 20 µM | CHO-XBP1 IRE1-XBP1 luciferase reporter, luminescence | shares compounds with UPR XBP1 act | 63% of 1,000 active;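 active = reporter signal at least 30% of the positive control's activation in two or more of four replicate wells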
Each line names hits and unclear results; the compound was inactive in the other large screens (follow-up assays come after a bar, where shown). The entries come from a sample that favours hits as a whole.

c1ccc(-c2ccc(C3=Nn4c(nnc4-c4cc(-c5ccccc5)n[nH]4)SC3)cc2)cc1	UPR XBP1 act 64 | UPR XBP1 confirm inactive
O=C1c2cccc3cc(Br)cc(c23)C(=O)N1Nc1ccc(Br)cc1	UPR XBP1 act 40 | UPR XBP1 confirm 33
CC1=CC(C)[C@H](/C=N/n2c(=O)[nH]c3c([nH]c4ccc(C)cc43)c2=O)C(C)C1 (stereo not given in full)	UPR XBP1 act 87 | UPR XBP1 confirm 99
COc1cc([N+](=O)[O-])ccc1NC(=S)NNC(=O)c1ccc2c(c1)OCO2	UPR XBP1 act 30 (no result: CHOP inhibitor) | UPR XBP1 confirm inactive
COc1ccc(-c2ccc3c(c2)S(=O)(=O)c2cccc(C(=O)NC4CCCC4)c2C3=O)cc1OC	none (no result: CHOP inhibitor)
O=C(COc1ccc2ccc(=O)oc2c1)Nc1c(Cl)cccc1C(F)(F)F	UPR XBP1 act 31 (no result: CHOP inhibitor) | UPR XBP1 confirm inactive
Cc1ccc(-c2csc(/C(C#N)=C/Nc3ccc4c(c3)OCCO4)n2)cc1	UPR XBP1 act 33 | UPR XBP1 confirm inactive
CCOC(=O)N1CCC(NC(=O)CC2C(=O)NCCN2Cc2ccccc2)CC1 (stereo not given)	none (no result: CHOP inhibitor)
Cc1cccc(OCCCC(=O)Nc2ccc(N(C)C)cc2)c1	none
CCOC(=O)C1CCN(C(=O)COC(=O)c2ccc(=O)n(Cc3ccccc3)n2)CC1	none (no result: CHOP inhibitor)
CCN1CCN(c2nc(Nc3cccc(OC)c3)nc(N)c2[N+](=O)[O-])CC1	none (no result: CHOP inhibitor)
CCOc1ccc(CNc2ccc(CNc3ncn[nH]3)cc2)cc1	none
CCOC(=O)c1c(NC(=O)CSc2nc3ccc(C)cc3[nH]2)sc2c1CC(C)(C)NC2(C)C	none (no result: CHOP inhibitor)
COc1cc(/C=N/Nc2nc(Nc3ccc(C)cc3)nc(-n3nc(C)cc3C)n2)cc(OC)c1OC	UPR XBP1 act 50 | UPR XBP1 confirm 69
CN=C1S/C(=C\c2cccc(Cl)c2Cl)C(=O)N1C	none (no result: CHOP inhibitor)
N#Cc1cc2c(nc1SCC(=O)Nc1sc3c(c1C#N)CCC3)CCCC2	UPR XBP1 act 51 | UPR XBP1 confirm 30
CC(C)CN=C(NS(=O)(=O)c1ccccc1)C(Cl)(Cl)Cl	UPR XBP1 act 47 | UPR XBP1 confirm 60
CCOc1cc(/C=C(\C#N)c2[nH]nc(N)c2C#N)ccc1O	UPR XBP1 act 32 | UPR XBP1 confirm 51
O=S(=O)(O)c1cccc2c(N=Nc3ccc(O)c4ncccc34)cccc12	none (no result: UPR XBP1 act, CHOP inhibitor, CHOP UPR activ)
O=C1c2ccccc2C(=O)c2c1cccc2N1CCCC1	none (no result: UPR XBP1 act, CHOP UPR activ)
CC[C@]12c3[nH]c4ccc(Cl)cc4c3CCN1C(=O)[C@@H](CC(=O)NC/C=C(\C)CCC=C(C)C)C[C@@H]2C(=O)N1CCN(C(=O)c2ccco2)CC1	none (no result: CHOP inhibitor, Bfl-1 A1 inh)
O=C(NCC1CCCO1)c1nn2c(C(F)(F)F)cc(-c3ccco3)nc2c1Cl (stereo not given)	none (no result: CHOP inhibitor)
Cc1csc2nc(COC(=O)c3ccc(Cl)c([N+](=O)[O-])c3)cc(=O)n12	UPR XBP1 act 71 (no result: CHOP inhibitor) | UPR XBP1 confirm inactive
COc1ccc(/C=C/CN2CCC(n3nccc3NC(=O)C3CC3)CC2)cc1	none (no result: CHOP inhibitor)
O=C(Nc1cccc(O)c1)c1c(O)c2ccccc2[nH]c1=O	none (no result: CHOP inhibitor)
CC(C)(C)c1csc(NC(=O)c2ccc(Cl)s2)n1	UPR XBP1 act 30, CHOP inhibitor 73 | UPR XBP1 confirm 33
CC(C)(C)C1CCc2sc(-c3nnc(CCl)o3)cc2C1 (stereo not given)	UPR XBP1 act 44 | UPR XBP1 confirm inactive
CCc1nc(SCC(=O)Nc2ccccc2)c2c(=O)n(C)c(=O)n(C)c2n1	none (no result: CHOP inhibitor)
O=S(=O)(Nc1ccc(-c2ccc3nncn3n2)cc1)c1cccs1	none (no result: CHOP inhibitor)
Cc1nc(SC(C(N)=O)c2ccccc2)c(C#N)c(C)c1C (stereo not given)	none
COC(=O)c1ccc[n+](CCc2c[nH]c3ccccc23)c1	none (no result: CHOP inhibitor)
CCC(=O)Nc1nnc(SCC(=O)c2ccc3c(c2)Cc2ccccc2-3)s1	UPR XBP1 act 52 | UPR XBP1 confirm 29
CCn1c2ccccc2c2cc(Nc3cc(C)nc4ncnn34)ccc21	UPR XBP1 act 36, Bfl-1 A1 inh inconclusive (no result: CHOP inhibitor) | UPR XBP1 confirm inactive
COc1ccc(OC)c(NC(=O)c2oc3ccccc3c2NC(=O)C2CC2)c1	UPR XBP1 act 60 (no result: CHOP inhibitor) | UPR XBP1 confirm 40
Cc1csc(NC(=O)C2CCN(S(=O)(=O)c3cccs3)CC2)n1	none
CSc1nc(N)c2ncn([C@@H]3O[C@H](COP(=O)(O)OP(=O)(O)OP(=O)(O)O)[C@H](O)C3O)c2n1 (stereo not given in full)	none (no result: UPR XBP1 act, CHOP UPR activ, Bfl-1 A1 inh)
Cc1ccc(N)cc1O	none (no result: CHOP inhibitor)
COCCOC(=O)c1c(C)oc2ccc(OC(=O)c3ccc4c(c3)OCO4)cc12	UPR XBP1 act 76 | UPR XBP1 confirm inactive
COc1ccc(-c2cc(C(=O)Nc3cc(C)nn3-c3ccccc3)no2)cc1	none
